# Reference: ChEMBL document CHEMBL1649231, “In vitro activities of panduratin A against clinical Staphylococcus strains” (2009)
# Assays:
# Assay type in all cases: functional
# [1] = test system: Staphylococcus hominis; test: Antimicrobial activity against methicillin-susceptible coagulase-negative Staphylococcus hominis assessed as resistant isolates after 24 hrs by broth microdilution method
# [2] = test system: Mammaliicoccus sciuri; test: Antimicrobial activity against methicillin-susceptible coagulase-negative Staphylococcus sciuri after 24 hrs by broth microdilution method
# Summary of the method: (§1)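 Clinical isolates came from blood, body fluids, genital secretions, pus or sputum, identified conventionally or by Vitek. MICs were run by CLSI M7-A6 broth microdilution in Mueller-Hinton broth with 5 × 10^5 CFU/ml inoculum. Agents were twofold serially diluted, starting from 10% DMSO. Drug-free and uninoculated controls were included. Plates were incubated aerobically at 37°C for 24 h; MIC is the lowest concentration giving no visible growth.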
# [3] = test system: Staphylococcus simulans; test: Antimicrobial activity against methicillin-susceptible coagulase-negative Staphylococcus simulans assessed as susceptible isolates after 24 hrs by broth microdilution method
# Summary of the method: (§2)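 Clinical isolates from blood, body fluids, pus, sputum or genital secretions, identified conventionally or by Vitek, were tested alongside ATCC 29213 and ATCC 12228 controls. CLSI M7-A6 broth microdilution in Mueller-Hinton broth used twofold dilutions from a 10% DMSO solution and 5 × 10^5 CFU/ml inoculum. Drug-free and uninoculated wells served as controls; incubation was aerobic at 37°C for 24 h. MIC was the lowest concentration with no visible growth.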
# [4] = test system: Staphylococcus aureus; test: Antimicrobial activity against methicillin-resistant Staphylococcus aureus assessed as resistant isolates after 24 hrs by broth microdilution method
# [5] = test system: Staphylococcus hominis; test: Antimicrobial activity against methicillin-susceptible coagulase-negative Staphylococcus hominis assessed as intermediate resistant isolates after 24 hrs by broth microdilution method; conditions: pooled result: one value given for 5 cell lines, strains, targets or settings
# [6] = test system: Staphylococcus epidermidis; test: Bactericidal activity against methicillin-resistant coagulase-negative Staphylococcus epidermidis after 24 hrs by plate counting method
# [7] = test system: Mammaliicoccus sciuri; test: Antimicrobial activity against methicillin-resistant coagulase-negative Staphylococcus sciuri after 24 hrs by broth microdilution method; summary of the method: as §1
# [8] = test system: Staphylococcus epidermidis; test: Bactericidal activity against methicillin-susceptible coagulase-negative Staphylococcus epidermidis after 24 hrs by plate counting method
# Summary of the method: (§3)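 Clinical staphylococcal isolates from patient body fluids, blood, genital secretions, pus or sputum; species by conventional methods or Vitek. Twofold dilutions in Mueller-Hinton broth, inoculum 5 × 10^5 CFU/ml, 37°C aerobic 24 h (CLSI M7-A6 microdilution). About 100 μl from each well without visible growth spread on MHA; 37°C 24 h. MBC = lowest concentration giving no growth on agar.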
# [9] = test system: Staphylococcus simulans; test: Antimicrobial activity against methicillin-resistant coagulase-negative Staphylococcus simulans assessed as intermediate resistant isolates after 24 hrs by broth microdilution method
# [10] = test system: Staphylococcus hominis; test: Bactericidal activity against methicillin-susceptible coagulase-negative Staphylococcus hominis after 24 hrs by plate counting method; summary of the method: as §3
# [11] = test system: Staphylococcus hominis; test: Antimicrobial activity against methicillin-resistant coagulase-negative Staphylococcus hominis assessed as resistant isolates after 24 hrs by broth microdilution method
# [12] = test system: Staphylococcus haemolyticus; test: Antimicrobial activity against methicillin-resistant coagulase-negative Staphylococcus haemolyticus assessed as intermediate resistant isolates after 24 hrs by broth microdilution method
# [13] = test system: Staphylococcus epidermidis; test: Antimicrobial activity against methicillin-susceptible coagulase-negative Staphylococcus epidermidis after 24 hrs by broth microdilution method; summary of the method: as §1
# [14] = test system: Staphylococcus epidermidis; test: Antimicrobial activity against methicillin-resistant coagulase-negative Staphylococcus epidermidis assessed as susceptible isolates after 24 hrs by broth microdilution method
# [15] = test system: Staphylococcus simulans; test: Antimicrobial activity against methicillin-susceptible coagulase-negative Staphylococcus simulans after 24 hrs by broth microdilution method; summary of the method: as §1
# [16] = test system: Staphylococcus aureus; test: Antimicrobial activity against methicillin-susceptible Staphylococcus aureus assessed as resistant isolates after 24 hrs by broth microdilution method
# [17] = test system: Staphylococcus haemolyticus; test: Antimicrobial activity against methicillin-resistant coagulase-negative Staphylococcus haemolyticus after 24 hrs by broth microdilution method; summary of the method: as §1
# [18] = test system: Mammaliicoccus sciuri; test: Bactericidal activity against methicillin-susceptible coagulase-negative Staphylococcus sciuri after 24 hrs by plate counting method; summary of the method: as §3
# [19] = test system: Staphylococcus hominis; test: Bactericidal activity against methicillin-resistant coagulase-negative Staphylococcus hominis after 24 hrs by plate counting method
# [20] = test system: Staphylococcus epidermidis; test: Antimicrobial activity against methicillin-resistant coagulase-negative Staphylococcus epidermidis assessed as intermediate resistant isolates after 24 hrs by broth microdilution method
# [21] = test system: Staphylococcus aureus; test: Bactericidal activity against methicillin-resistant Staphylococcus aureus after 24 hrs by plate counting method; conditions: Staphylococcus aureus, 24 h
# [22] = test system: Mammaliicoccus sciuri; test: Antimicrobial activity against methicillin-susceptible coagulase-negative Staphylococcus sciuri assessed as susceptible isolates after 24 hrs by broth microdilution method; summary of the method: as §2
# [23] = test system: Staphylococcus aureus; test: Antimicrobial activity against methicillin-susceptible Staphylococcus aureus assessed as intermediate resistant isolates after 24 hrs by broth microdilution method
# [24] = test system: Mammaliicoccus sciuri; test: Antimicrobial activity against methicillin-resistant coagulase-negative Staphylococcus sciuri assessed as resistant isolates after 24 hrs by broth microdilution method
# [25] = test system: Staphylococcus epidermidis; test: Antimicrobial activity against methicillin-resistant coagulase-negative Staphylococcus epidermidis assessed as resistant isolates after 24 hrs by broth microdilution method
# [26] = test system: Staphylococcus haemolyticus; test: Antimicrobial activity against methicillin-susceptible coagulase-negative Staphylococcus haemolyticus after 24 hrs by broth microdilution method; summary of the method: as §1
# [27] = test system: Staphylococcus haemolyticus; test: Antimicrobial activity against methicillin-susceptible coagulase-negative Staphylococcus haemolyticus assessed as susceptible isolates after 24 hrs by broth microdilution method
# [28] = test system: Staphylococcus simulans; test: Bactericidal activity against methicillin-resistant coagulase-negative Staphylococcus simulans after 24 hrs by plate counting method; summary of the method: as §3
# [29] = test system: Mammaliicoccus sciuri; test: Antimicrobial activity against methicillin-susceptible coagulase-negative Staphylococcus sciuri assessed as resistant isolates after 24 hrs by broth microdilution method
# [30] = test system: Staphylococcus haemolyticus; test: Bactericidal activity against methicillin-resistant coagulase-negative Staphylococcus haemolyticus after 24 hrs by plate counting method
# [31] = test system: Staphylococcus epidermidis; test: Antimicrobial activity against methicillin-susceptible coagulase-negative Staphylococcus epidermidis assessed as resistant isolates after 24 hrs by broth microdilution method
# [32] = test system: Staphylococcus epidermidis; test: Antimicrobial activity against methicillin-susceptible coagulase-negative Staphylococcus epidermidis assessed as susceptible isolates after 24 hrs by broth microdilution method
# [33] = test system: Staphylococcus aureus; test: Bactericidal activity against methicillin-susceptible Staphylococcus aureus after 24 hrs by plate counting method; summary of the method: as §3
# [34] = test system: Staphylococcus haemolyticus; test: Antimicrobial activity against methicillin-susceptible coagulase-negative Staphylococcus haemolyticus assessed as resistant isolates after 24 hrs by broth microdilution method
# [35] = test system: Staphylococcus hominis; test: Antimicrobial activity against methicillin-susceptible coagulase-negative Staphylococcus hominis after 24 hrs by broth microdilution method; summary of the method: as §1
# [36] = Staphylococcus epidermidis, 24 h
compound,measurement,setting,value
CC[C@H]1OC(=O)[C@H](C)[C@@H](O[C@H]2C[C@@](C)(OC)[C@@H](O)[C@H](C)O2)[C@H](C)[C@@H](O[C@@H]2O[C@H](C)C[C@H](N(C)C)[C@H]2O)[C@](C)(O)C[C@@H](C)C(=O)[C@H](C)[C@@H](O)[C@]1(C)O [ERYTHROMYCIN],Activity,[1],27%
same,MIC,[2],0.5 µg/mL
same,MIC50,[2],0.5 µg/mL
same,MIC90,[2],16 µg/mL
same,Activity,[3],50%
same,Activity,[4],100%
same,Activity,[5],23%
same,MBC50,[6],32 µg/mL
same,MBC,[6]; [36],1 µg/mL
same,MIC50,[7],16 µg/mL
same,MIC90,[7],32 µg/mL
same,MBC50,[8],2 µg/mL
same,MBC,[8]; [36],1 µg/mL
same,Activity,[9],15%
same,MBC50,[10],2 µg/mL
same,MBC,"[10]; Staphylococcus hominis, 24 h",1 µg/mL
same,Activity,[11],74%
same,Activity,[12],15%
same,MIC,[13],0.5 µg/mL
same,MIC50,[13],0.5 µg/mL
same,MIC90,[13],16 µg/mL
same,Activity,[14],11%
same,MIC,[15],0.5 µg/mL
same,MIC50,[15],0.5 µg/mL
same,MIC90,[15],16 µg/mL
same,Activity,[16],40%
same,MIC50,[17],16 µg/mL
same,MIC90,[17],32 µg/mL
same,MBC50,[18],2 µg/mL
same,MBC,"[18]; Mammaliicoccus sciuri, 24 h",1 µg/mL
same,MBC50,[19],32 µg/mL
same,MBC,"[19]; Staphylococcus hominis, 24 h",1 µg/mL
same,Activity,[20],15%
same,MBC,[21],32 µg/mL
same,Activity,[22],50%
same,Activity,[23],4%
same,Activity,[24],74%
same,Activity,[25],74%
same,MIC,[26],0.5 µg/mL
same,MIC50,[26],0.5 µg/mL
same,MIC90,[26],16 µg/mL
same,Activity,[27],50%
same,MBC50,[28],32 µg/mL
same,MBC,"[28]; Staphylococcus simulans, 24 h",1 µg/mL
same,Activity,[29],27%
same,MBC50,[30],32 µg/mL
same,MBC,"[30]; Staphylococcus haemolyticus, 24 h",1 µg/mL
same,Activity,[31],27%
same,Activity,[32],50%
same,MBC50,[33],4 µg/mL
same,MBC,"[33]; Staphylococcus aureus, 24 h",1 µg/mL
same,Activity,[34],27%
same,MIC,[35],0.5 µg/mL
same,MIC50,[35],0.5 µg/mL
same,MIC90,[35],16 µg/mL
